Test results taken from ChEMBL document CHEMBL4190234, “Design, synthesis and anticancer activity of new monastrol analogues bearing 1,3,4-oxadiazole moiety” (Eur J Med Chem, 2017).

Experiments:
Type in all cases: functional
[1] = system: HT-29; experiment: Growth inhibition of human HT-29 cells at 10 uM incubated for 48 hrs by sulforhodamine B assay relative to control; conditions: HT-29, 48 h, read-out: GI
Method in brief: (§1)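 Single-dose screen at 10 μM final: cells in RPMI 1640, 5% FBS, 2 mM L-glutamine, plated 5,000–40,000/well, preincubated 24 h at 37°C, 5% CO2; drug 48 h; adherent cells fixed with 10% TCA, suspension cells with 16% TCA; SRB stain, absorbance 515 nm; percentage growth versus untreated control, with time-zero plates.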

[2] = system: MCF7; experiment: Growth inhibition of human MCF7 cells at 10 uM incubated for 48 hrs by sulforhodamine B assay relative to control; conditions: MCF7, 48 h, read-out: GI; method in brief: as §1
[3] = system: SF-295; experiment: Growth inhibition of human SF295 cells at 10 uM incubated for 48 hrs by sulforhodamine B assay relative to control; conditions: SF-295, 48 h, read-out: GI
Method in brief: (§2)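 NCI single-dose screen: cells grown in RPMI 1640 with 5% FBS and 2 mM L-glutamine, plated at 5,000–40,000 cells/well and preincubated 24 h at 37 °C, 5% CO2. Compounds taken from DMSO stock and tested at final 10 µM for 48 h. Cells fixed with TCA, stained with 0.4% SRB, absorbance read at 515 nm. Percentage growth calculated against untreated controls; controls held DMSO at the same dilution.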

[4] = system: COLO 205; experiment: Growth inhibition of human COLO205 cells at 10 uM incubated for 48 hrs by sulforhodamine B assay relative to control; conditions: COLO 205, 48 h, read-out: GI; method in brief: as §1
[5] = system: T47D; experiment: Growth inhibition of human T47D cells at 10 uM incubated for 48 hrs by sulforhodamine B assay relative to control; conditions: read-out: GI; method in brief: as §2
[6] = system: SW-620; experiment: Growth inhibition of human SW620 cells at 10 uM incubated for 48 hrs by sulforhodamine B assay relative to control; conditions: SW-620, 48 h, read-out: GI; method in brief: as §2
[7] = system: SK-MEL-5; experiment: Growth inhibition of human SK-MEL-5 cells at 10 uM incubated for 48 hrs by sulforhodamine B assay relative to control; conditions: SK-MEL-5, 48 h, read-out: GI; method in brief: as §2
[8] = system: OVCAR-8; experiment: Growth inhibition of human OVCAR8 cells at 10 uM incubated for 48 hrs by sulforhodamine B assay relative to control; conditions: OVCAR-8, 48 h, read-out: GI; method in brief: as §1
[9] = system: MDA-MB-231; experiment: Growth inhibition of human MDA-MB-231 cells at 10 uM incubated for 48 hrs by sulforhodamine B assay relative to control; conditions: MDA-MB-231, 48 h, read-out: GI; method in brief: as §1
[10] = system: TK-10; experiment: Growth inhibition of human TK10 cells at 10 uM incubated for 48 hrs by sulforhodamine B assay relative to control; conditions: TK-10, 48 h, read-out: GI; method in brief: as §2
[11] = system: U-251; experiment: Growth inhibition of human U251 cells at 10 uM incubated for 48 hrs by sulforhodamine B assay relative to control; conditions: U-251, 48 h, read-out: GI; method in brief: as §2
[12] = system: CCRF-CEM; experiment: Growth inhibition of human CCRF-CEM cells at 10 uM incubated for 48 hrs by sulforhodamine B assay relative to control; conditions: read-out: GI; method in brief: as §1
[13] = system: NCI-H460; experiment: Growth inhibition of human NCI-H460 cells at 10 uM incubated for 48 hrs by sulforhodamine B assay relative to control; conditions: NCI-H460, 48 h, read-out: GI; method in brief: as §1
[14] = system: M14; experiment: Growth inhibition of human M14 cells at 10 uM incubated for 48 hrs by sulforhodamine B assay relative to control; conditions: M14, 48 h, read-out: GI; method in brief: as §1
[15] = system: KM12; experiment: Growth inhibition of human KM12 cells at 10 uM incubated for 48 hrs by sulforhodamine B assay relative to control; conditions: KM12, 48 h, read-out: GI; method in brief: as §1
[16] = system: K562; experiment: Growth inhibition of human K562 cells at 10 uM incubated for 48 hrs by sulforhodamine B assay relative to control; conditions: K562, 48 h, read-out: GI; method in brief: as §1
[17] = system: UACC-257; experiment: Growth inhibition of human UACC257 cells at 10 uM incubated for 48 hrs by sulforhodamine B assay relative to control; conditions: UACC-257, 48 h, read-out: GI; method in brief: as §2
[18] = system: Malme-3M; experiment: Growth inhibition of human MALME-3M cells at 10 uM incubated for 48 hrs by sulforhodamine B assay relative to control; conditions: read-out: GI; method in brief: as §1
[19] = system: PC-3; experiment: Growth inhibition of human PC3 cells at 10 uM incubated for 48 hrs by sulforhodamine B assay relative to control; conditions: PC-3, 48 h, read-out: GI; method in brief: as §1
[20] = system: ACHN; experiment: Growth inhibition of human ACHN cells at 10 uM incubated for 48 hrs by sulforhodamine B assay relative to control; conditions: read-out: GI; method in brief: as §1
[21] = system: Hs-578T; experiment: Growth inhibition of human Hs 578T cells at 10 uM incubated for 48 hrs by sulforhodamine B assay relative to control; conditions: read-out: GI; method in brief: as §1
[22] = system: SF-268; experiment: Growth inhibition of human SF268 cells at 10 uM incubated for 48 hrs by sulforhodamine B assay relative to control; conditions: SF-268, 48 h, read-out: GI; method in brief: as §2
[23] = system: RPMI-8226; experiment: Growth inhibition of human RPMI8226 cells at 10 uM incubated for 48 hrs by sulforhodamine B assay relative to control; conditions: RPMI-8226, 48 h, read-out: GI; method in brief: as §1
[24] = system: SNB-19; experiment: Growth inhibition of human SNB19 cells at 10 uM incubated for 48 hrs by sulforhodamine B assay relative to control; conditions: SNB-19, 48 h, read-out: GI; method in brief: as §2
[25] = system: UACC-62; experiment: Growth inhibition of human UACC62 cells at 10 uM incubated for 48 hrs by sulforhodamine B assay relative to control; conditions: UACC-62, 48 h, read-out: GI; method in brief: as §2
[26] = system: SK-MEL-2; experiment: Growth inhibition of human SK-MEL-2 cells at 10 uM incubated for 48 hrs by sulforhodamine B assay relative to control; conditions: SK-MEL-2, 48 h, read-out: GI; method in brief: as §2
[27] = system: NCI-H322M; experiment: Growth inhibition of human NCI-H322M cells at 10 uM incubated for 48 hrs by sulforhodamine B assay relative to control; conditions: read-out: GI; method in brief: as §1
[28] = system: SR; experiment: Growth inhibition of human SR cells at 10 uM incubated for 48 hrs by sulforhodamine B assay relative to control; conditions: read-out: GI; method in brief: as §2
[29] = system: LOX IMVI; experiment: Growth inhibition of human LOXIMVI cells at 10 uM incubated for 48 hrs by sulforhodamine B assay relative to control; conditions: read-out: GI; method in brief: as §1
[30] = system: IGROV-1; experiment: Growth inhibition of human IGROV1 cells at 10 uM incubated for 48 hrs by sulforhodamine B assay relative to control; conditions: IGROV-1, 48 h, read-out: GI; method in brief: as §1
[31] = system: SK-MEL-28; experiment: Growth inhibition of human SK-MEL-28 cells at 10 uM incubated for 48 hrs by sulforhodamine B assay relative to control; conditions: SK-MEL-28, 48 h, read-out: GI; method in brief: as §2

Structure (SMILES)	inhibition of growth at 10 µM [1]	inhibition of growth at 10 µM [2]	inhibition of growth at 10 µM [3]	inhibition of growth at 10 µM [5]	inhibition of growth at 10 µM [6]	inhibition of growth at 10 µM [7]	inhibition of growth at 10 µM [8]	inhibition of growth at 10 µM [9]	inhibition of growth at 10 µM [10]	inhibition of growth at 10 µM [11]	inhibition of growth at 10 µM [12]	inhibition of growth at 10 µM [13]	inhibition of growth at 10 µM [14]	inhibition of growth at 10 µM [15]	inhibition of growth at 10 µM [17]	inhibition of growth at 10 µM [18]	inhibition of growth at 10 µM [19]	inhibition of growth at 10 µM [20]	inhibition of growth at 10 µM [21]	inhibition of growth at 10 µM [22]	also measured
CC(=O)C1=C(C)NC(SCc2nnc(-c3ccc(C)cc3)o2)=NC1c1ccc(F)cc1 (stereo unspecified)	< 10%	< 10%	< 10%	25.6%	< 10%	< 10%	< 10%	< 10%	14.4%	< 10%	11.9%	< 10%	< 10%	< 10%	< 10%	< 10%	14.7%	< 10%	< 10%	< 10%	inhibition of growth at 10 µM [4]: < 10%; inhibition of growth at 10 µM [16]: < 10%; inhibition of growth at 10 µM [23]: 16.3%; inhibition of growth at 10 µM [24]: < 10%; inhibition of growth at 10 µM [25]: 15.4%; inhibition of growth at 10 µM [26]: < 10%; inhibition of growth at 10 µM [27]: < 10%; inhibition of growth at 10 µM [28]: 19.1%; inhibition of growth at 10 µM [29]: < 10%; inhibition of growth at 10 µM [30]: 11%
CCOC(=O)C1=C(C)NC(SCc2nnc(-c3ccc(Cl)cc3)o2)=NC1c1ccc(Cl)cc1Cl (stereo unspecified)	46.9%	68%	52.8%	52.6%	33.8%	19.7%	45.8%	58.3%	20.6%	34.7%	72.8%	40.8%	34.8%	36.6%	31.9%	27.2%	54.9%	42.3%	32.9%	26.7%	inhibition of growth at 10 µM [31]: < 10%; inhibition of growth at 10 µM [24]: 27.1%; inhibition of growth at 10 µM [25]: 48.4%; inhibition of growth at 10 µM [26]: 40%; inhibition of growth at 10 µM [27]: 21.1%; inhibition of growth at 10 µM [28]: 62.1%; inhibition of growth at 10 µM [29]: 41.7%; inhibition of growth at 10 µM [30]: 56.1%
CC(=O)C1=C(C)NC(SCc2nnc(-c3ccc(Cl)cc3)o2)=NC1c1ccc(F)cc1 (stereo unspecified)	< 10%	10.6%	< 10%	24.1%	< 10%	< 10%	< 10%	17%	14.6%	< 10%	< 10%	< 10%	< 10%	< 10%	< 10%	< 10%	18.5%	< 10%	< 10%	< 10%	inhibition of growth at 10 µM [4]: < 10%; inhibition of growth at 10 µM [16]: < 10%; inhibition of growth at 10 µM [31]: < 10%; inhibition of growth at 10 µM [23]: 13.8%; inhibition of growth at 10 µM [24]: < 10%; inhibition of growth at 10 µM [25]: 22.6%; inhibition of growth at 10 µM [26]: < 10%; inhibition of growth at 10 µM [27]: < 10%; inhibition of growth at 10 µM [28]: 19.1%; inhibition of growth at 10 µM [29]: < 10%; inhibition of growth at 10 µM [30]: 15.4%
COc1ccc(-c2nnc(CSC3=NC(c4ccc(F)cc4)C(C(C)=O)=C(C)N3)o2)cc1 (stereo unspecified)	< 10%	10.5%	< 10%	28.9%	< 10%	< 10%	< 10%	14.4%	< 10%	15.3%	15.7%	< 10%	13.4%	< 10%	< 10%	12.3%	18.7%	< 10%	< 10%	< 10%	inhibition of growth at 10 µM [4]: < 10%; inhibition of growth at 10 µM [16]: < 10%; inhibition of growth at 10 µM [31]: < 10%; inhibition of growth at 10 µM [23]: 14%; inhibition of growth at 10 µM [24]: 13.4%; inhibition of growth at 10 µM [25]: 10.8%; inhibition of growth at 10 µM [26]: < 10%; inhibition of growth at 10 µM [27]: < 10%; inhibition of growth at 10 µM [28]: 13.3%; inhibition of growth at 10 µM [29]: < 10%; inhibition of growth at 10 µM [30]: < 10%
CC(=O)C1=C(C)NC(SCc2nnc(-c3ccc(Cl)cc3)o2)=NC1c1ccc(Cl)cc1 (stereo unspecified)	< 10%	16.4%	< 10%	39.5%	< 10%	< 10%	14.5%	27%	13.1%	14.8%	20.9%	< 10%	< 10%	< 10%	< 10%	11.6%	31.1%	13.5%	< 10%	< 10%	inhibition of growth at 10 µM [4]: < 10%; inhibition of growth at 10 µM [16]: 11.1%; inhibition of growth at 10 µM [31]: < 10%; inhibition of growth at 10 µM [23]: 32.9%; inhibition of growth at 10 µM [24]: 16.6%; inhibition of growth at 10 µM [25]: 27.7%; inhibition of growth at 10 µM [26]: < 10%; inhibition of growth at 10 µM [27]: 12%; inhibition of growth at 10 µM [28]: 37.8%; inhibition of growth at 10 µM [29]: < 10%; inhibition of growth at 10 µM [30]: 23.4%
